Rows were chosen to be rich in hits. Some 4.7% of all compounds tested hit in one or more screens of this group.
Mdm2-MdmX inh: human Mdm2/MdmX binding inhibition. SaOS-2 split-luciferase Mdm2/MdmX complementation, luminescence. inhibition, % at 8 µM. 330,000 compounds, 3% hits. AID 485346;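 active means inhibition of at least 50% at 8 µM in the primary screen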
Target sequence (O15151 whole entry, looked up): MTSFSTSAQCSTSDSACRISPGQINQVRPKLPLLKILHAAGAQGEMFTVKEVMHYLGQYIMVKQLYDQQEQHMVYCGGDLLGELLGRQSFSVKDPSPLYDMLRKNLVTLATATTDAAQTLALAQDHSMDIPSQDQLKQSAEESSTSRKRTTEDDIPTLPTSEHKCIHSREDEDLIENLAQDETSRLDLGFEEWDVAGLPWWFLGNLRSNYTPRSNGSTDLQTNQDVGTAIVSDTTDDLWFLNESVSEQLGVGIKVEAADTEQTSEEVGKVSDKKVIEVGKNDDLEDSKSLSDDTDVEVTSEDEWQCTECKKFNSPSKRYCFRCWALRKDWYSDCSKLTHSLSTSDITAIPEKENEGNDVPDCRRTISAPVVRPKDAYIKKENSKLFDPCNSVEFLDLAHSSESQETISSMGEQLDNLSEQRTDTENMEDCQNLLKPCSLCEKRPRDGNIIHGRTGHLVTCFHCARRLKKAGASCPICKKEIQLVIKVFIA
Target sequence (Q00987 whole entry, looked up): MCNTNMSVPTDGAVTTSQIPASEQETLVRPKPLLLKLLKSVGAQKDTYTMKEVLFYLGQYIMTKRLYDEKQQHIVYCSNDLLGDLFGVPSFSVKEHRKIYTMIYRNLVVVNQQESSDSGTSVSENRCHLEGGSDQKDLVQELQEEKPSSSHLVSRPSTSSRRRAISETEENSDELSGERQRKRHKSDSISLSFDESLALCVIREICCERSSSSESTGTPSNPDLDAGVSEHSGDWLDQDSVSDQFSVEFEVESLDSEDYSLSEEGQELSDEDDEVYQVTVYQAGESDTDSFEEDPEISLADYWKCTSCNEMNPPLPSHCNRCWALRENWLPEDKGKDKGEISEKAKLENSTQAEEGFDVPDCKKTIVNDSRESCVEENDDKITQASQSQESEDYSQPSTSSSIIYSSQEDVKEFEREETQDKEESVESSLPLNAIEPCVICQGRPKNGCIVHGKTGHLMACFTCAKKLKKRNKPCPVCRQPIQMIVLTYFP
IMP-1 inh: blocks Pseudomonas aeruginosa IMP-1 metallo-beta-lactamase. purified IMP-1, nitrocefin hydrolysis, epi-absorbance fluorescence. inhibition, % at 5.6 µM. 290,000 compounds, 0.45% hits. AID 1556;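 active means inhibition above the mean plus 3 SD of all compounds in the same screening run, cut at about 4.5% in these data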;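 further: 0% = IMP-1 with DMSO and 100% = DMSO wells lacking enzyme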
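System: purified recombinant IMP-1 beta-lactamase. Medium: Zinc- and detergent-supplemented HEPES buffer, pH 7.1. Compound: one 5.6 µM dose […]. Schedule: 15 min preincubation plus 25 min reaction at 25 °C. Technique: Epi-absorbance fluorescence, 480 nm excitation, 530 nm emission.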
697 NFkB inh: inhibitors of the PMA/ionomycin-induced NF-kB reporter in 697 B cells. 697 B-cell NF-kB luciferase reporter, 16 h. AID 435022. 330,000 compounds, 0.33% hits. inhibition, % at 4 µM; in the data active means inhibition above about 35%
aSyn UTR inh: MLPCN primary screen, SNCA 5' untranslated region; alpha-synuclein 5'UTR reporter, inhibitor activity; inhibition, % (tested at 7.5 µM); 300,000 compounds, 0.82% hits; AID 1813; in the data active means inhibition above about 60%;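 further: H4 neuroglioblastoma cells stably carrying SNCA 5'UTR luciferase fusion; 0% = DMSO wells and 100% = positive control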
Jurkat NFkB inh: inhibitors of the PMA/ionomycin-induced NF-kB reporter in Jurkat cells; PMA/ionomycin-induced NF-kB luciferase reporter, luminescence; inhibition, % at 4 µM; 330,000 compounds, 0.53% hits; in the data active means inhibition above about 50%
VIM-2 inhibitor: blocks Pseudomonas aeruginosa VIM-2 metallo-beta-lactamase | purified VIM-2, nitrocefin hydrolysis, epi-absorbance fluorescence | inhibition, % at 5.6 µM | 290,000 compounds, 0.89% hits | AID 1527;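 active means inhibition above the mean of all tested compounds plus 3 SD, cutoff set per screening run, cut at about 7.5% in these data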;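 further: red hydrolysis product quenches plate fluorescence so inhibitors raise well fluorescence; 0% = enzyme with DMSO and 100% = DMSO without enzyme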
* hit, by the source's call; nt = not tested or not shown.

SMILES	Mdm2-MdmX inh	IMP-1 inh	697 NFkB inh	aSyn UTR inh	Jurkat NFkB inh	VIM-2 inhibitor
CCCOc1ccc(C(=O)NNC(=S)NC(=O)c2ccccc2)cc1	48	-4	12	80*	-15	-3
CCCCOc1ccc(C(=O)NNC(=S)NC(=O)CC)cc1	nt	-3	nt	85*	nt	-3
Cc1ccc(S(=O)(=O)N2CCC[C@H]2C(=O)OCc2cc(=O)oc3cc(C)ccc23)cc1	5	nt	-18	nt	-4	nt
S=c1[nH]nc(-c2ccc(Br)cc2)n1-c1ccc2c(c1)OCCO2	11	-5	5	-6	-2	1
CC1CC(C)(C)CC2(C1)NC(=O)N(CC(=O)Nc1ccc(N3CCCCC3)cc1)C2=O (stereo unspecified)	15	-2	-40	11	4	1
COc1ccc(Br)c2oc(SC)cc(=O)c12	-9	-6	15	-1	12	9.2*
CC(C)(C)c1cc(-c2n[nH]c(=S)n2-c2ccc(Cl)cc2)n[nH]1	-2	-4	12	6	-8	3
CC(=O)c1cccc(Nc2cc(C)nc3c(C)cc(C)cc23)c1	-6	-3	-8	-5	4	10*
S=c1[nH]nc(COc2ccc3c(c2)OCO3)n1-c1ccccc1	7	-3	1	10	-9	-3
COC(=O)c1c(C)oc2c1cc(NS(=O)(=O)c1ccc(C(=O)O)cc1)c1ccccc12	21	7.3*	13	-19	6	0
O=C(Oc1ccc(-c2nnco2)cc1)C1CCN(C(=O)c2ccc(F)cc2)CC1	12	-2	-11	5	0	-1
CCOC(=O)Cc1csc(NC(=O)c2c(O)c3ccccc3n(CC(C)C)c2=O)n1	9	0	21	75*	8	0
CC(C)N(C(=O)CSc1nnc(NC(=O)c2cccs2)s1)C(C)C	3	-3	0	-13	0	10.0*
S=c1[nH]nc(-c2ccc3c(c2)OCO3)n1-c1ccccc1	12	-4	4	8	-6	11*
CCn1nccc1C(=O)Nc1cccc(C)c1C	-20	17*	-14	-14	-11	-1
c1coc(-c2nnc3sc(-c4cccs4)nn23)c1	-3	0	2	nt	0	7.9*
CCCC(=NC(C)CC)C1=C(O)CC(c2ccccc2)CC1=O (stereo unspecified)	-3	-3	-10	19	-6	-1
Cc1nn(C)cc1-c1n[nH]c(=S)n1-c1ccc(Cl)cc1	-4	-3	11	3	-6	9.2*
CCn1nccc1C(=O)Nc1cc(Cl)ccc1Cl	11	0	-6	10	2	1
CCCOc1ccc(C(=O)NNC(=S)NC(C)=O)cc1	34	-4	-5	68*	1	-2
C=CCn1c(SCCN2CCCC2)nc2c([nH]c3ccccc32)c1=O	41	0	-18	-33	-10	10*
CC(=O)N1CCCc2cc(S(=O)(=O)CCC(=O)Nc3cccc(C)c3C)ccc21	22	-1	3	0	6	-1
C=CCn1c(SCC(=O)Nc2ccc(OC)cc2)nc2c([nH]c3ccccc32)c1=O	10	0	-4	0	-27	-1
CCCCN1CC(O)=C(c2nc(-c3ccc(Cl)cc3)cs2)C1=N	40	-4	-25	48	-2	-3
NS(=O)(=O)c1ccc(N2CCOCC2)c(C(=O)NCc2ccc3c(c2)OCO3)c1	5	nt	11	nt	-8	nt
SMILES	Mdm2-MdmX inh	IMP-1 inh	697 NFkB inh	aSyn UTR inh	Jurkat NFkB inh	VIM-2 inhibitor
COc1cc(OC)cc(-c2n[nH]c(=S)n2-c2ccc3c(c2)OCCO3)c1	-37	-5	-30	19	-10	8.1*
N=C1C(c2nc(-c3ccc(Cl)cc3)cs2)=C(O)CN1CCCN1CCOCC1	34	-3	3	8	6	14*
COc1ccccc1-c1n[nH]c(=S)n1N	20	-3	5	2	-4	1
COc1ccccc1-c1n[nH]c(=S)n1-c1ccccc1	-44	-3	-36	-60	-12	8.9*
CN(C)CCCN1C(=O)c2cccc3cccc(c23)C1=O	-10	-4	13	-42	-27	7.8*
Cc1cc(/C=C2\SC(=S)NC2=O)c(C)n1-c1ccc(O)cc1	20	-1	-2	-68	5	8.1*
CCOC(=O)C1CCCN(C(=O)/C(=C/c2ccco2)NC(=O)c2ccccc2)C1 (stereo unspecified)	15	5.2*	-2	14	8	1
